In ChEMBL document CHEMBL3621067, “Antihyperlipidemic morpholine derivatives with antioxidant activity: An investigation of the aromatic substitution” (Bioorg Med Chem, 2015):

How the values were obtained:
Liver = experiment: Antioxidant activity in rat heat-inactivated rat hepatic microsomes assessed as inhibition of TBAR level incubated for 45 mins by spectrophotometry; format: functional; conditions: 0.75 h
How it was run: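 Heat-inactivated liver microsomes from untreated rats (2.5 mg protein/mL, 4 mM fatty acid residues) with 0.2 mM ascorbic acid in Tris–HCl/KCl (50/150 mM, pH 7.4); compounds in DMSO, 10 μM to 1 mM. Incubated at 37 °C for 45 min; TBAR read at 535 against 600 nm. Run in duplicate; IC50 is the mean concentration giving 50% inhibition of control peroxidation.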

Rattus norvegicus [1] = experiment: Antihyperlipidemic activity in Triton WR1339-induced hyperlipidemic rat assessed as reduction in plasma total cholesterol at 56 umol/kg, ip dosed 1 hr after Triton WR1339 challenge and measured 24 hrs post dose relative to control; format: functional
How it was run: (§1)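 Rats given Triton WR1339 to induce acute hyperlipidemia, established 24 h later; compounds given ip at 56 μmol/kg. Animals held at 22 °C on a 12 h light/dark cycle with free chow and water. Plasma lipids measured in duplicate; values are the mean of 8–10 rats per compound, expressed as % decrease versus hyperlipidemic controls; significance by Student's test.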

Rattus norvegicus [2] = experiment: Antihyperlipidemic activity in Triton WR1339-induced hyperlipidemic rat assessed as reduction in plasma triglyceride level at 56 umol/kg, ip dosed 1 hr after Triton WR1339 challenge and measured 24 hrs post dose relative to control; format: functional; how it was run: as §1
[3] = molecular target: T1, Squalene synthase (Rattus norvegicus) (UniProt Q02769); experiment: Inhibition of squalene synthase in rat liver microsomes assessed as reduction in conversion of [3H]farnesyl pyrophosphate to squalene at 10 uM […] by liquid scintillation counting method
T1 sequence (whole entry): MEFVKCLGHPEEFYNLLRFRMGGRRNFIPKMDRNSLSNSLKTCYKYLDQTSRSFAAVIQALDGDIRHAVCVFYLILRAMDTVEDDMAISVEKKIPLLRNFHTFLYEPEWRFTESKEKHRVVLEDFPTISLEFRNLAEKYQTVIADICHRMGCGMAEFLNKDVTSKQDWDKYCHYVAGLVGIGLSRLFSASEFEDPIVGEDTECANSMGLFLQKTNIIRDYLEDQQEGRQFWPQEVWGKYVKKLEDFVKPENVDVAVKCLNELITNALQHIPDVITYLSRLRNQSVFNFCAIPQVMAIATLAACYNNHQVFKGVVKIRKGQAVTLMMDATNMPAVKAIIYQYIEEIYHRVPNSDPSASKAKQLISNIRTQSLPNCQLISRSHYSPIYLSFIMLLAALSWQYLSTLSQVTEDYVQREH

[4] = molecular target: T1, Squalene synthase (Rattus norvegicus); experiment: Inhibition of squalene synthase in rat liver microsomes assessed as reduction in conversion of [3H]farnesyl pyrophosphate to squalene at 50 uM incubated for 30 mins by liquid scintillation counting
How it was run: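 Rat liver microsomes (18 μg protein/mL) in 50 mM phosphate, pH 7.4, with 10 mM MgCl2 and 0.5 mM NADPH; compounds in ethanol. Preincubated 10 min at 37 °C, then started with [3H]FPP (0.5 μM, 0.27 Ci/mmol) for 10 min at 37 °C. Stopped with 15% ethanolic KOH, heated 65 °C for 30 min, extracted into petroleum ether, and squalene counted by scintillation. Run in duplicate.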

Rattus norvegicus [5] = experiment: Antihypercholesterolemic activity in Triton WR1339-induced hyperlipidemic rat assessed as reduction in plasma LDL-C level at 56 umol/kg, ip dosed 1 hr after Triton WR1339 challenge and measured 24 hrs post dose relative to control; format: functional
How it was run: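 Rats, housed at 22 °C on a 12 h light/dark cycle with free chow and water, given Triton WR1339 to induce acute hyperlipidemia (established 24 h later). Compound given ip at 56 μmol/kg. Plasma LDL measured in duplicate and expressed as % decrease versus hyperlipidemic controls; mean of 8–10 rats per compound.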

Squalene synthase = molecular target: T2, Squalene synthase (Rattus norvegicus, UniProt Q02769); experiment: Inhibition of squalene synthase in rat liver microsomes assessed as reduction in conversion of [3H]farnesyl pyrophosphate to squalene incubated for 30 mins by liquid scintillation counting
T2 sequence (Q02769 whole entry): T1 sequence (whole entry)

SMILES | IC50 (Liver) | inhibition [3] | inhibition [4] | inhibition in vivo at 56 µmol/kg (Rattus norvegicus [1]) | inhibition in vivo at 56 µmol/kg (Rattus norvegicus [2]) | inhibition in vivo at 56 µmol/kg (Rattus norvegicus [5]) | IC50 (Squalene synthase)
CN1CCOC(O)(c2ccc(-c3ccc([N+](=O)[O-])cc3)cc2)C1 (stereo unspecified) | 73 µM | 29% | – | 41% | 44% | – | –
OC1(c2ccc(-c3nccs3)cc2)CN2CCCCC2CO1 (stereo unspecified) | 1000 µM | – | 35% | 21% | 58% | – | –
CN1CC(O)(c2ccc(C3CCCCC3)cc2)OC2CCCCC21 (stereo unspecified) | 180 µM | 18% | – | 51% | 20% | 23% | 42 µM
CN1CCOC(O)(c2ccc3c(ccc4ccccc43)c2)C1 (stereo unspecified) | 174 µM | 48% | – | 58% | 69% | 52% | 8.8 µM
CCC(C)(C)C(=O)O[C@H]1C[C@@H](C)C=C2C=C[C@H](C)[C@H](CC[C@@H]3C[C@@H](O)CC(=O)O3)[C@H]21 [SIMVASTATIN] | – | – | – | 75% | 0% | 70% | –
CN1CCOC(O)(c2ccc(-c3nccs3)cc2)C1 (stereo unspecified) | – | – | 30% | – | – | – | –
OC1(c2ccc(C3CCCCC3)cc2)CN2CCCCC2CO1 (stereo unspecified) | 700 µM | 9% | – | 80% | 70% | 62% | 80 µM
CN1CCOC(O)(c2ccc(C3CCCCC3)cc2)C1 (stereo unspecified) | 190 µM | 0% | – | 44% | 34% | 36% | > 100 µM

More lines, main results first:

IC50 (Liver) | inhibition [3] | inhibition [4] | SMILES | inhibition in vivo at 56 µmol/kg (Rattus norvegicus [1]) | inhibition in vivo at 56 µmol/kg (Rattus norvegicus [2]) | inhibition in vivo at 56 µmol/kg (Rattus norvegicus [5]) | IC50 (Squalene synthase)
135 µM | 61% | – | CN1CC(O)(c2ccc(-c3ccc(O)cc3)cc2)OC2CCCCC21 (stereo unspecified) | 54% | 48% | – | –
539 µM | 43% | – | O=[N+]([O-])c1ccc(-c2ccc(C3(O)CN4CCCCC4CO3)cc2)cc1 (stereo unspecified) | 59% | 31% | – | –
191 µM | 76% | – | CN1CC(O)(c2ccc3c(ccc4ccccc43)c2)OC2CCCCC21 (stereo unspecified) | 49% | 59% | 20% | 5.5 µM
214 µM | 67% | – | CN1CC(O)(c2ccc(-c3ccc(C(C)(C)C)cc3)cc2)OC2CCCCC21 (stereo unspecified) | 17% | 15% | – | –
91 µM | 61% | – | CN1CCOC(O)(c2ccc(-c3ccc(C(C)(C)C)cc3)cc2)C1 (stereo unspecified) | 45% | 47% | – | –
410 µM | 40% | – | CC(C)(C)c1ccc(-c2ccc(C3(O)CN4CCCCC4CO3)cc2)cc1 (stereo unspecified) | 64% | 59% | – | –
134 µM | 7% | – | Oc1ccc(-c2ccc(C3(O)CN4CCCCC4CO3)cc2)cc1 (stereo unspecified) | 40% | 43% | – | –
57 µM | – | – | CN1CC(O)(c2ccc(-c3ccc([N+](=O)[O-])cc3)cc2)OC2CCCCC21 (stereo unspecified) | 62% | 20% | – | –
198 µM | 87% | – | OC1(c2ccc3c(ccc4ccccc43)c2)CN2CCCCC2CO1 (stereo unspecified) | 40% | 66% | 53% | 0.7 µM
– | – | 29% | CN1CC(O)(c2ccc(-c3nccs3)cc2)OC2CCCCC21 (stereo unspecified) | – | – | – | –
